How the values were obtained:
HEK293 [1] = experiment: Cytotoxicity against HEK293 cells after 72 hrs by MTT assay; assay type: functional, cell-based; conditions: Homo sapiens, HEK293, 72 h
Outline: (§1)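 Cells seeded at 3x10^5 cells/mL 24 h before assay (HEK293, AsPC-1 in DMEM; Jurkat, W1308 in RPMI-1640; 10% FCS, 2-ME). Tenfold dilutions from […] to 1 nM added; untreated cells as controls. 72 h incubation, MTT 250 µg/ml added for last 6 h, formazan dissolved in DMSO, OD read. IC50 from titration curves; inhibition index = 1 − OD(treated)/OD(control).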

[2] = Cytotoxicity against mouse W1308 cells after 72 hrs by MTT assay; assay type: functional, cell-based; conditions: W1308, 72 h; outline: as §1
ASPC1 [3] = experiment: Cytotoxicity against human AsPC1 cells after 72 hrs by MTT assay; assay type: functional, cell-based; conditions: ASPC1, 72 h; outline: as §1
Jurkat [4] = experiment: Cytotoxicity against human Jurkat cells after 72 hrs by MTT assay; assay type: functional, cell-based; outline: as §1
HEK293 [5] = experiment: Growth inhibition of HEK293 cells at 100 uM after 72 hrs by MTT assay; assay type: functional; conditions: Homo sapiens, HEK293, 72 h; read-out: GI
Jurkat [6] = experiment: Growth inhibition of human Jurkat cells at 100 uM after 72 hrs by MTT assay; assay type: functional; conditions: read-out: GI
[7] = Growth inhibition of mouse W1308 cells at 100 uM after 72 hrs by MTT assay; assay type: functional; conditions: W1308, 72 h, read-out: GI
ASPC1 [8] = experiment: Growth inhibition of human AsPC1 cells at 100 uM after 72 hrs by MTT assay; assay type: functional; conditions: ASPC1, 72 h, read-out: GI

SMILES | IC50 (HEK293 [1]) [nM] | IC50 [2] [nM] | IC50 (ASPC1 [3]) [nM] | IC50 (Jurkat [4]) [nM] | inhibition of growth at 100 µM (HEK293 [5]) [%] | inhibition of growth at 100 µM (Jurkat [6]) [%] | inhibition of growth at 100 µM [7] [%] | inhibition of growth at 100 µM (ASPC1 [8]) [%]
COc1cc2c(c(OC)c1OC)-c1cc3ccn(C)c3cc1C(=O)CC2 | < 200 | < 200 | 800 | < 100 |  |  |  | 
COc1cc2c(c(OC)c1OC)-c1cc3cc(-c4ccccc4)oc3cc1[C@@H](NC(C)=O)CC2 | 4000 | 8000 | 20000 | 4000 |  |  |  | 
COc1cc2c(c(OC)c1OC)-c1cc3cc(COC(C)=O)oc3cc1[C@@H](NC(C)=O)CC2 | 1000 | 1000 | 2000 | 1000 | 50 | 50 | 50 | 50
